Measured values from publication PMC6570502 (Chembiochem : a European journal of chemical biology, 2019).
Positions count from the first letter of the chain named. pIC50: −log10 of the molar value.

How the values were obtained:
Assay type in all cases: biochemical
KDM4A N198A mutant [1] = target: T1, KDM4A N198A mutant (Homo sapiens, UniProt O75164, N198A); experiment: MALDI demethylase assay, H3K9me3 substrate peptide, N198A mutant; details: for inhibition of demethylase activity: 100 μM compound, 50 μM 2KG, MALDI-MS; for pIC50: MALDI demethylase assay, dose-dependent
T1 sequence (O75164 1-1064 N198A): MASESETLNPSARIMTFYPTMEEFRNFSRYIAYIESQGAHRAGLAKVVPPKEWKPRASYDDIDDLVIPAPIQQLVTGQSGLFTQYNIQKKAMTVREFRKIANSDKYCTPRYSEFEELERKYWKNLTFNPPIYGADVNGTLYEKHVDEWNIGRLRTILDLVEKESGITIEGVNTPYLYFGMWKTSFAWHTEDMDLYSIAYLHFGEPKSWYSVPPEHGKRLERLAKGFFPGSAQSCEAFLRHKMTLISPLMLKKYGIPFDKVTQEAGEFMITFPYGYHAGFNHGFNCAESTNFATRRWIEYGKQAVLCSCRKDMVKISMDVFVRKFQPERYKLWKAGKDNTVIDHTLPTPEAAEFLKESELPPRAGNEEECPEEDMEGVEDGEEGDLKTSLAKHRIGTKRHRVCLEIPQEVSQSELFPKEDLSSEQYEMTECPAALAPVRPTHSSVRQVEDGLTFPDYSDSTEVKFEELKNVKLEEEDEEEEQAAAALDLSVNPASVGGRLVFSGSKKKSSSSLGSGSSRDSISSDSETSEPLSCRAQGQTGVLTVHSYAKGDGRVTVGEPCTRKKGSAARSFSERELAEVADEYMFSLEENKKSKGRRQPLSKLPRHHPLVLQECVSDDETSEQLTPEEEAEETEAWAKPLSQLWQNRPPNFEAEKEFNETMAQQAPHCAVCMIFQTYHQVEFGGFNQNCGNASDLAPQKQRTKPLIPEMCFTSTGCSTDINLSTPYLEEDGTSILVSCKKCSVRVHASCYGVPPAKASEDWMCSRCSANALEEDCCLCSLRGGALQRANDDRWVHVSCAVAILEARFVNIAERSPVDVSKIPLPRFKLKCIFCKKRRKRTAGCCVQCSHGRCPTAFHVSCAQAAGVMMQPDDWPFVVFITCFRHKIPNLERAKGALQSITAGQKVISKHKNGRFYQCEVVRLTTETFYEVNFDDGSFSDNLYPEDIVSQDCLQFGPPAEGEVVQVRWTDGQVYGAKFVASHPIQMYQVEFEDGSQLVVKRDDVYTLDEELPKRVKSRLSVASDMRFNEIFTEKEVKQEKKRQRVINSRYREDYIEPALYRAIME

KDM4A N198A mutant [2] = target: T1, KDM4A N198A mutant; experiment: Demethylation of full-length H3Kc9me3 by western blot with H3K9me3 antibody; details: in presence of 2KG
Summary of the method: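 Substrate is full-length histone H3 carrying a trimethyl-lysine analogue at K9 (H3KC9me3), installed chemically by the thialysine approach and verified by ESI-HRMS. The substrate is incubated with the KDM4A N198A mutant. Remaining K9 trimethylation is then detected by western blot with an anti-H3K9me3 antibody.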

wild type KDM4A = target: T2, wild type KDM4A (Homo sapiens, UniProt O75164); experiment: MALDI demethylase assay, H3K9me3 substrate peptide, wild type enzyme; details: 3 mM compound
T2 sequence (O75164 1-1064): T1 sequence (O75164 1-1064 N198A) with A198N

KDM4A N198G mutant = target: T3, KDM4A N198G mutant (Homo sapiens, UniProt O75164, N198G); experiment: MALDI demethylase assay, H3K9me3 substrate peptide, N198G mutant
T3 sequence (O75164 1-1064 N198G): T1 sequence (O75164 1-1064 N198A) with A198G

| Compound | inhibition of demethylase activity (KDM4A N198A mutant [1]) | pIC50 (KDM4A N198A mutant [1]; N198A mutant) | Hill slope (KDM4A N198A mutant [1]; N198A mutant, dose-response of IC50 experiment) | inhibition of demethylation of full-length H3Kc9me3 (KDM4A N198A mutant [2]) | inhibition of wild type KDM4A (wild type KDM4A) | inhibition of demethylase activity (KDM4A N198G mutant; 100 μM compound, 50 μM 2KG, MALDI-MS) | pIC50 (KDM4A N198G mutant; N198G mutant, MALDI demethylase assay) | selectivity over the wild type enzyme (KDM4A N198A mutant [1]; N198A mutant vs wild type KDM4A) |
| --- | --- | --- | --- | --- | --- | --- | --- | --- |
| CCC(NC(=O)C(=O)O)C(=O)O (centres unmarked) [compound 3, ethyl-NOG] | significantly inhibited | 3.86 | −1.06 | significantly inhibited | About 50% |  |  |  |
| CC(C)C[C@H](NC(=O)C(=O)O)C(=O)O [compound 7, leucine-NOG] |  |  |  |  |  | inhibited | 3.54 |  |
| propyl-NOG [compound 5] | significantly inhibited | 4.10 |  |  | no more than 30% |  |  | more than 20 fold |
